Assay [1] can be described thus: inhibitors of TNFa-induced NFkB p65 translocation, primary screen, imaging, HUVEC, MLSMR starter and 10KST1 sets (AID 438;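 active = inhibition above 20% together with a positive visual image hit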;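 note: compound added about 3h40 before a 20 min TNFalpha stimulation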;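 for inhibition: signal is the nuclear over cytoplasmic p65 intensity ratio per well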). Particulars: HUVEC TNFa-induced p65 nuclear translocation; cell count: measured here: nuclei count (cytotoxicity indicator), at 2.08 µM; inhibition: at 2 µM, stronger effect = higher value, 0% TNFa-plus-vehicle, 100% no-TNFa wells.
The nature of assay [2]: inhibitors of E-selectin induction by TNFa, primary screen, imaging, HUVEC, immunofluorescence, MLSMR starter and 10KST1 sets (AID 487;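 active = visually confirmed hit in the image check and inhibition above 20%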;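 for inhibition: signal is fraction of cell area covered by stained E-selectin grains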;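 for nuclei count: 100% = median nuclei count of all wells on the same plate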). Particulars: HUVEC TNFalpha-induced E-selectin immunofluorescence imaging, at 2 µM; inhibition: stronger effect = higher value; nuclei count: measured here: cell number, toxicity.
The nature of assay [3]: DUSP6 inhibitors restoring Erk phosphorylation by chemical complementation, primary imaging in DUSP6-transfected HeLa (AID 609;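 active = compounds giving at least 50% inhibition in the cell-based MKP-3 phosphatase rescue imaging test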;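 for inhibition: phospho-Erk level distribution per well compared with pooled transfected vehicle control wells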). To be noted: HeLa MKP-3 transfected, phospho-Erk imaging KS statistic, at 10 µM, cells stimulated with TPA for 15 min.
Assay [4] has as its target Dual specificity protein phosphatase 6 (Homo sapiens) (UniProt Q16828). The description is as above. To be noted: HeLa MKP-3 transfected, phospho-Erk imaging KS statistic; at 10 µM; stronger effect = higher value; cells stimulated with TPA for 15 min.
Assay [5] concerns the target Voltage-gated potassium channel subunit beta-2 (Rattus norvegicus) (UniProt P62483). The experiment in a line: KvBeta enzyme negative modulators, primary screen, biochemical, NADPH fluorescence (AID 622).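 Note: slope of raw intensity against log time taken from 70 to 1610 s.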 Particulars: recombinant KvBeta, 4-cyanobenzaldehyde reduction, at 10 µM, stronger effect = higher value.
Assay [6] shares this target. Description: KvBeta positive modulators, primary screen, biochemical, NADPH fluorescence (AID 623;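 active = NADPH fluorescence slope more negative than the mean of all samples by about 3 SD, 99.7% confidence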;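 note: fluorescence intensity change per second fitted from 20 to 320 s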). Particulars: Recombinant KvBeta, NADPH fluorescence decrease slope, 10 min; at 10 µM; stronger effect = lower value.
The target of assay [7] is Alpha-2C adrenergic receptor (Homo sapiens) (UniProt P18825). Description: modulators of alpha2C/GIRK thallium flux, primary screen, cell-based, HEK293 alpha2C/GIRK1/2 (AID 624;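 active = fluorescence slope after compound addition differing from the mean of all screened samples at 99.7% confidence, in either direction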;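 note: slope of fluorescence ratio to pre-addition baseline per second over 15 to 24 s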). To be noted: thallium flux BTC fluorescence, at 10 µM, actives lie on both sides.
A short description of assay [8]: inhibitors of larval lipid processing in zebrafish, primary screen, whole organism, PED6 fluorescence, gall bladder and intestine (AID 686;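 active = a full or partial loss of lipid-probe fluorescence in the fish gall bladder, intestine or both, judged by eye; inactive = no fluorescence loss, or compound toxic to the fish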;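 note: larvae 5 to 7 days old with five fish per well; signal comes from phospholipase A2 cleavage of quenched PED6 carried via bile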). Particulars: Zebrafish larvae PED6 lipid processing, fluorescence scoring; screened at 20 µM (by protocol). The method in brief: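 system = live zebrafish larvae aged 5-7 days, whole organism | probe or stimulus = ingested quenched lipid PED6 at 100 nM | doses = 20 µM single dose | timing = overnight exposure | detection = fluorescence microscopy with visual scoring of gall bladder and intestine | read-out = visual per-well fluorescence inhibition score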

A short description of assay [9]: inhibitors of Chlamydomonas gravitaxis, primary screen, whole organism, Chlamydomonas reinhardtii, WT vs cilia-less mutant, absorbance, 96-well (AID 463189;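 active = inhibition at or above 50% relative to wild type and mutant plate controls; inactive = inhibition below 50%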;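 note: 0% = wild type cc124 cells in DMSO and 100% = ciliumless bld1 mutant cells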). To be noted: OD600 absorbance, 2 days, at 10 µM, stronger effect = higher value.
[10] abbreviates: measured here: cell density z-score.
[11] abbreviates: measured here: nuclear c-Myc green intensity z-score.
Setting [12] is: measured here: nuclear pErk red intensity z-score, stronger effect = higher value.

These results are taken from PubChem BioAssay.

The inhibition is the change of the read-out against control, counted positive when it falls.

SMILES strings stand for the structures. The source made the active and inactive calls.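 Rule for the calls, unless noted: active = fluorescence slope higher than the sample average by over 3 SD (cut at about -0.22 in these data, passing the limit was not always enough); inactive = the rest.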

Chain of Dual specificity protein phosphatase 6 (Homo sapiens) (Q16828 whole entry, looked up): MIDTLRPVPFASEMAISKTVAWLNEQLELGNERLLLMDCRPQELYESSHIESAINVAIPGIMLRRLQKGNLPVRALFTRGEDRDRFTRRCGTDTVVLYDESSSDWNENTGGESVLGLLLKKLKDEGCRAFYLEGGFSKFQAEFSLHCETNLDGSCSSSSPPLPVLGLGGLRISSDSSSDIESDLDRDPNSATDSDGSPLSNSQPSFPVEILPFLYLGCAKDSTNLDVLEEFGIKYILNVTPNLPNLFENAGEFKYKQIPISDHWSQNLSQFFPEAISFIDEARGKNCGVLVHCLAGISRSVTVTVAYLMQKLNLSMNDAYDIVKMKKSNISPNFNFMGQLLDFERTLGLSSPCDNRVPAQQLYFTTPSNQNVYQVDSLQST
Chain of Voltage-gated potassium channel subunit beta-2 (Rattus norvegicus) (P62483 whole entry, looked up): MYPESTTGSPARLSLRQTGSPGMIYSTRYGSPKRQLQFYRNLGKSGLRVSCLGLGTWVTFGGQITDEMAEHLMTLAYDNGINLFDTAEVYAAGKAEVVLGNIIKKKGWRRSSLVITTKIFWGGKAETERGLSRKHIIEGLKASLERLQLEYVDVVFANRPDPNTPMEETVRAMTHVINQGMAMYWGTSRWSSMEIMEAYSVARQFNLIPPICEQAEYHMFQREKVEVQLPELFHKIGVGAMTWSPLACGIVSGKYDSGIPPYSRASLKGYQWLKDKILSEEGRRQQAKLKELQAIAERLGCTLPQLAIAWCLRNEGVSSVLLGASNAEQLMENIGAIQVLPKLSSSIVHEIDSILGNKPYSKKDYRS
Chain of Alpha-2C adrenergic receptor (Homo sapiens) (P18825 whole entry, looked up): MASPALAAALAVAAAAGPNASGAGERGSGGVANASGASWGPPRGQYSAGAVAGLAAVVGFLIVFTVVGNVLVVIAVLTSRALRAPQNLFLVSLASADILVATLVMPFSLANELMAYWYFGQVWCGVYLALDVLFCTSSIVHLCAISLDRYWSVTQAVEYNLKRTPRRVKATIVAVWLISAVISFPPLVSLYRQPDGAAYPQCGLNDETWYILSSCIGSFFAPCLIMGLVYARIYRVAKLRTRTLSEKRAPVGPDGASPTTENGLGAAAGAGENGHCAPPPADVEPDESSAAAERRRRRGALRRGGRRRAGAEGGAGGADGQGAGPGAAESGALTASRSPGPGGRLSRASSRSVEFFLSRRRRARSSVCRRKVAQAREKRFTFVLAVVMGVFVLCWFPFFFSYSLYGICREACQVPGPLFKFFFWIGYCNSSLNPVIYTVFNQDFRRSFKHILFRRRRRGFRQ

For `N#Cc1c(SCC(N)=O)nsc1SCc1ccc(Cl)cc1`, the cell count in [1] is 633. Moreover, the inhibition in assay [1] was -17.9% (inactive); in assay [2], -60.5% (inactive); in assay [4] it was 17.7% (inactive); in assay [9] it was 26.4% (inactive). The nuclei count in assay [2] came to 148%. The z-score in assay [3] (setting [10]) is 0.999; in [3] (setting [11]) it was -1.2; in [3] (setting [12]) it was -0.0749. Also, the fluorescence slope in assay [5] was -0.406 (inactive). Further, the NADPH fluorescence slope in assay [6] is -1.2e-05 (inactive). Further, in [7], the slope is 0.00612 (inactive). Besides, in [8], the molecule was called inactive.
For the molecule `COc1ccccc1N1CCN(C(=O)c2c(C)cc(=O)oc2C)CC1`, the cell count in assay [1] turned out to be 275. For the same molecule, the inhibition in [1] is -1.5% (inactive); in assay [2], -18.9% (inactive); in [4], 11.4% (inactive); in assay [9] it was -9.22% (inactive). Also, in [2], the nuclei count is 95.9%. The z-score in assay [3] (setting [10]) is -0.53; in assay [3] (setting [11]) it was 2.24; in assay [3] (setting [12]), -0.762. Also, the fluorescence slope in assay [5] was -0.461 (inactive). The NADPH fluorescence slope in [6] is -8.2e-05 (inactive). Further, the slope in assay [7] was 0.00477 (inactive). In addition, the call in assay [8] was inactive.
As to `CCC(=O)Nc1cc(-c2nn(C)c(=O)c3ccccc23)ccc1N1CCCCC1`, the cell count in assay [1] was 527. Also, the inhibition was -10.5% (inactive) in [1], -20.7% (inactive) in [2], -3.5% (inactive) in [4] and 25.8% (inactive) in assay [9]. This molecule gave a nuclei count in [2] of 161%. Moreover, the results for the z-score in assay [3] (setting [10]), in [3] (setting [11]) and in assay [3] (setting [12]) were -0.258, -0.867 and 0.981, respectively. Also, in [5], the fluorescence slope was -0.373 (inactive). Moreover, in assay [6], the NADPH fluorescence slope was -2.2e-05 (inactive). In assay [7], the slope was 0.00441 (inactive). For the same molecule, the call in [8] was inactive.
For `CCCOc1ccc(Cn2c(O)cc(=O)[nH]c2=O)cc1`, the cell count in [1] turned out to be 568. The inhibition is 0% (inactive) in assay [1], -90.4% (inactive) in assay [2], -8.95% (inactive) in assay [4] and -1.95% (inactive) in assay [9]. The molecule further yielded a nuclei count in [2] of 188%. Moreover, the z-score in [3] (setting [10]) was -0.648; in [3] (setting [11]), -0.788; in [3] (setting [12]), 0.279. Also, in [5], the fluorescence slope is -0.372 (inactive). The NADPH fluorescence slope in assay [6] is -3.5e-05 (inactive). Also, in [7], the slope is 0.00508 (inactive). The outcome in assay [8] was inactive.
In the case of `C=CCc1c(C)nc(SCCC)[nH]c1=O`, in assay [1], the cell count was determined as 540. The inhibition is -10.1% (inactive) in [1], -102% (inactive) in assay [2], 7.93% (inactive) in assay [4] and 18.7% (inactive) in assay [9]. The nuclei count in [2] stood at 135%. Moreover, the z-score in assay [3] (setting [10]) was 0.611; in assay [3] (setting [11]), -0.0505; in assay [3] (setting [12]), -0.577. For the same molecule, in assay [5], the fluorescence slope is -0.486 (inactive). In addition, the NADPH fluorescence slope in assay [6] was -1.9e-05 (inactive). Moreover, in assay [7], the slope was 0.0077 (inactive). Besides, the call in [8] was inactive.
Take `COc1ccc(/C(O)=C2/C(=O)C(=O)N(CCCN(C)C)C2c2ccccc2)cc1OC` (centres undefined): in assay [1], the cell count amounted to 346. Further, the inhibition in assay [1] was -14.7% (inactive); in assay [2], -317% (inactive); in assay [4], 9.39% (inactive); in [9] it was -0.889% (inactive). In [2], the nuclei count stood at 131%. The z-score in assay [3] (setting [10]) was -0.204; in assay [3] (setting [11]), -0.251; in assay [3] (setting [12]) it was 0.0495. For the same molecule, the fluorescence slope in [5] is -0.386 (inactive). For the same molecule, the NADPH fluorescence slope in assay [6] is -3.5e-05 (inactive). Further, in [7], the slope is 0.00558 (inactive). In addition, in [8], the molecule was classed as inactive.
As to `COc1cccc(/C(O)=C2/C(=O)C(=O)N(CCCN(C)C)C2c2cccc(Cl)c2)c1` (centres undefined), the cell count in assay [1] came out at 339. Besides, the inhibition in assay [1] was -13.6% (inactive); in [2], -326% (inactive); in assay [4], 11.3% (inactive); in assay [9], 1.66% (inactive). Also, in assay [2], the nuclei count is 182%. Besides, the values for the z-score in assay [3] (setting [10]), in assay [3] (setting [11]) and in assay [3] (setting [12]) were 0.0823, -0.754 and 0.354, respectively. Also, the fluorescence slope in assay [5] was -0.436 (inactive). Further, the NADPH fluorescence slope in assay [6] is -5.7e-05 (inactive). The slope in [7] was 0.00508 (inactive). For the same molecule, the call in assay [8] was inactive.
`CC(=NC1CCCC1)c1c(C)[nH]n(-c2nc3ccccc3s2)c1=O`: the cell count in [1] worked out at 573. Also, the inhibition in assay [1] was 3.4% (inactive); in [2] it was 54.6% (inactive); in assay [4], -1.12% (inactive); in assay [9], 6.63% (inactive). The molecule also showed a nuclei count in assay [2] of 142%. Besides, the z-score in assay [3] (setting [10]) was 0.859; in [3] (setting [11]), 0.776; in assay [3] (setting [12]) it was -1.4. In assay [5], the fluorescence slope was -0.469 (inactive). In addition, the NADPH fluorescence slope in assay [6] is -0.000261 (inactive). Also, the slope in assay [7] was 0.00463 (inactive). Further, the result in [8] was inactive.
For the molecule `CCOC(=O)c1c(NC(=O)CCN2CCOCC2)sc2c1CC(C)(C)OC2`, the cell count in assay [1] came out at 658. The inhibition in assay [1] is -8.1% (inactive); in assay [2], -45.3% (inactive); in assay [4] it was -7.28% (inactive); in assay [9], -12.8% (inactive). Besides, the nuclei count in assay [2] is 163%. The z-score in assay [3] (setting [10]) stood at 0.476; in assay [3] (setting [11]), 1.14; in assay [3] (setting [12]), 0.27. The fluorescence slope in assay [5] is -0.422 (inactive). Besides, the NADPH fluorescence slope in assay [6] is -3e-05 (inactive). In addition, the slope in [7] is 0.00607 (inactive). Besides, the molecule was classed as inactive in assay [8].
On to `CCc1cccc(C)c1N(C(=O)Cn1c(=O)[nH]c2ccccc21)C(C)COC` (centres undefined), for which the cell count in assay [1] was 362. In addition, the inhibition in assay [1] was -2.1% (inactive); in assay [2], -33.7% (inactive); in assay [4], 5.57% (inactive); in assay [9] it was 32.6% (inactive). Moreover, the nuclei count in assay [2] came out at 97%. In addition, the z-score in [3] (setting [10]) is 0.81; in assay [3] (setting [11]) it was -0.372; in assay [3] (setting [12]), 0.826. For the same molecule, the fluorescence slope in [5] is -0.546 (inactive). The NADPH fluorescence slope in [6] was -4.3e-07 (inactive). Moreover, the slope in [7] is 0.00687 (inactive). Moreover, the result in assay [8] was inactive.
For the molecule `CC(=O)NC1(C(F)(F)F)C(=O)Nc2c1c(=O)n(C)c(=O)n2C` (centres undefined), the cell count in assay [1] came out at 480. Moreover, the inhibition in assay [1] is -4.5% (inactive); in assay [2], -139% (inactive); in [4] it was 1.6e-07% (inactive); in [9], 2.3% (inactive). The nuclei count in assay [2] was determined as 144%. Moreover, the z-score in assay [3] (setting [10]) is 0.582; in [3] (setting [11]), -0.0109; in [3] (setting [12]) it was -0.0908. The fluorescence slope in assay [5] is -0.529 (inactive). Moreover, the NADPH fluorescence slope in assay [6] was -4.1e-05 (inactive). Also, the slope in assay [7] is 0.00477 (inactive). Moreover, the molecule was called inactive in assay [8].
Consider `CCOC(=O)c1sc(-n2[nH]c(C)cc2=O)nc1C`, for which the cell count in [1] is 452. Also, the inhibition in [1] was -2.2% (inactive); in assay [2] it was -23% (inactive); in [4], -10.1% (inactive); in [9], -4.12% (inactive). In addition, the nuclei count in assay [2] was found to be 170%. The z-score was 1.1 in assay [3] (setting [10]), -0.753 in assay [3] (setting [11]) and 0.507 in assay [3] (setting [12]). In addition, the fluorescence slope in assay [5] was -0.398 (inactive). Besides, the NADPH fluorescence slope in assay [6] is -7e-05 (inactive). In assay [7], the slope was 0.00502 (inactive). The molecule was classed as inactive in [8].
For `CN(C)c1nc2n(c(=S)n1)CCS2`, in assay [1], the cell count is 604. Further, the inhibition in assay [1] is -3.2% (inactive); in assay [2] it was -204% (inactive); in assay [4], 16.1% (inactive); in assay [9] it was -16.2% (inactive). Besides, the nuclei count in [2] amounted to 109%. Also, the z-score in [3] (setting [10]) is -0.355; in [3] (setting [11]) it was -0.0746; in assay [3] (setting [12]), 0.173. The fluorescence slope in [5] was -0.409 (inactive). In addition, in assay [6], the NADPH fluorescence slope was -2e-05 (inactive). The slope in assay [7] was 0.00562 (inactive). The call in assay [8] was inactive.
